From PubChem BioAssay AID588578 (Sanford-Burnham Center for Chemical Genomics, 2011)
The source made the active and inactive calls.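 How the source made its calls: active means IC50 at or below 20 µM; inactive means the rest.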

Target: Bcl-2-like protein 1 (Homo sapiens) (UniProt Q07817)
Test: displacement of Bim BH3 peptide from Bcl-XL – biochemical, fluorescence polarization, GST-Bcl-XL, FITC-Bim, selectivity assay for Bcl-B inhibitor project, SAR follow-up (AID 588578)
In short: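 Test system: purified GST-Bcl-XL lacking C-terminal transmembrane region, E. coli-expressed / Medium: HEPES buffer pH 7.5 with Tween-20 and TCEP / Compound dosing: 10-point dose series, 2-fold dilution steps / Also added: FITC-Bim probe peptide / Read-out basis: IC50 via sigmoidal curve fit / Schedule: compound-protein preincubation 20 min at 4 °C, tracer 10 min at RT, dark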

Bcl-2-like protein 1 (Homo sapiens), sequence (Q07817 whole entry, looked up): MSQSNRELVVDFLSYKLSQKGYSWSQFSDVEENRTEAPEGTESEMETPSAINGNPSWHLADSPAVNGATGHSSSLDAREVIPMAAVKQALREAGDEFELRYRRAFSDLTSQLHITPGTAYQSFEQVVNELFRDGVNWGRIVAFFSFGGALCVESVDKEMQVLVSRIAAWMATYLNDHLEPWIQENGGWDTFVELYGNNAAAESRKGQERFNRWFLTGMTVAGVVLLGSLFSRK

`O=c1c2c(n3nnnc3n1Cc1ccccc1)-c1cc(F)ccc1CC21CCCC1` was tested, and the IC50 was > 20 µM (inactive).
With `O=c1[nH]c(CN2CCCC2)nc2c1C1(CCCC1)Cc1ccccc1-2` the IC50 was > 20 µM (inactive).
For `CC1(C)Cc2ccccc2-c2nc3nn[nH]n3c(=O)c21`, the IC50 was > 20 µM (inactive).
For `Cc1ccc2c(c1)-c1c(c(=O)n(Cc3ccc(F)cc3)c3nncn13)C1(CCCCC1)C2`, the IC50 was > 20 µM (inactive).
With `O=c1c2c(n3nnnc3n1Cc1ccccc1)-c1ccccc1CC21CCCC1` the IC50 was > 20 µM (inactive).
With `CC1(C)Cc2ccccc2-c2c1c(=O)n(Cc1ccccc1)c1nnnn21` the IC50 was > 20 µM (inactive).
In the case of `C=C(C)Cn1c(=O)c2c(n3nnnc13)-c1ccccc1CC21CCCC1`, the IC50 is reported as > 20 µM (inactive).
`O=c1c2c(-c3ccccc3)n3ncnc3nc2ccn1-n1cnnc1` was tested, and the IC50 was > 20 µM (inactive).
With `O=c1c2c(n3nnnc3n1Cc1ccccc1)-c1ccccc1CC21CCCCC1` the IC50 was > 20 µM (inactive).
`COc1ccc2c(c1)-c1c(c(=O)n(Cc3ccccc3)c3nncn13)C1(CCCC1)C2` was tested, and the IC50 was > 20 µM (inactive).
In the case of `Cn1c(=O)c2c(n3cnnc13)-c1ccccc1CC21CCCC1`, the IC50 is reported as > 20 µM (inactive).
With `Cn1c(=S)[nH]c2c(c1=O)C1(CCCCC1)Cc1ccccc1-2` the IC50 was > 20 µM (inactive).
`Cc1ccc2c(c1)-c1c(c(=O)n(Cc3ccccc3)c3nnnn13)C(C)(C)C2` was tested, and the IC50 was > 20 µM (inactive).
For `c1ccc(OCc2nc3c4c(ncn3n2)-c2ccccc2CC42CCCC2)cc1`, the IC50 was > 20 µM (inactive).
For `O=c1c2c(n3nnnc3n1Cc1ccccc1)-c1cc(F)ccc1CC21CCCCC1`, the IC50 was > 20 µM (inactive).
`Cc1ccc2c(c1)-c1c(c(=O)n(Cc3ccc(F)cc3)c3nnnn13)C1(CCCCC1)C2` was tested, and the IC50 was > 20 µM (inactive).
With `C=C(C)Cn1c(=O)c2c(n3cnnc13)-c1ccccc1CC21CCCC1` the IC50 was > 20 µM (inactive).
`O=c1c2c(nc3[nH]ncn13)-c1ccccc1CC21CCCCC1` was tested, and the IC50 was > 20 µM (inactive).
In the case of `COc1ccc2c(c1)-c1c(c(=O)n(Cc3ccc(F)cc3)c3nnnn13)C(C)(C)C2`, the IC50 is reported as > 20 µM (inactive).
For `Cc1ccc2c(c1)-c1c(c(=O)n(Cc3ccccc3)c3nncn13)C(C)(C)C2`, the IC50 was > 20 µM (inactive).
For `COc1ccc2c(c1)-c1c(c(=O)n(Cc3ccccc3)c3nnnn13)C1(CCCC1)C2`, the IC50 was > 20 µM (inactive).
`O=C1CCCC2=C1C(c1cc(Br)ccc1F)n1ncnc1N2` (stereo not drawn) was tested, and the IC50 was > 20 µM (inactive).
For `O=C1CC(c2ccccc2F)c2c(n3ncnc3[nH]c2=O)N1` (stereo not drawn), the IC50 was > 20 µM (inactive).
In the case of `CC1(C)Cc2ccccc2-c2c1c(=O)n(Cc1ccccc1)c1nncn21`, the IC50 is reported as > 20 µM (inactive).
In the case of `COc1ccc(Cn2c(=O)c3c(n4cnnc24)-c2cc(C)ccc2CC3(C)C)cc1`, the IC50 is reported as > 20 µM (inactive).
For `O=c1c2c(nc3[nH]ncn13)-c1ccccc1CC21CCCC1`, the IC50 was > 20 µM (inactive).
With `CC1CC(=O)C2=C(C1)Nc1ncnn1C2c1cccnc1` (stereo not drawn) the IC50 was > 20 µM (inactive).
`O=c1c2c(nc3n1CCS3)-c1ccccc1CC21CCCCC1` was tested, and the IC50 was > 20 µM (inactive).
With `O=c1c2cnc3nc(-c4ccccc4)nn3c2ccn1CCc1cnc[nH]1` the IC50 was > 20 µM (inactive).
For `Cn1c(NCCO)nc2c(c1=O)C1(CCCCC1)Cc1ccccc1-2`, the IC50 was > 20 µM (inactive).
For `CC1(C)CC(n2c(=S)[nH]c3c(c2=O)C2(CCCC2)Cc2ccccc2-3)CCO1` (stereo not drawn), the IC50 was > 20 µM (inactive).
`Cc1ccc2c(c1)-c1c(c(=O)n(Cc3ccccc3)c3nncn13)C1(CCCCC1)C2` was tested, and the IC50 was > 20 µM (inactive).
In the case of `O=c1c2c(n3nnnc3n1Cc1ccc(F)cc1)-c1ccccc1CC21CCCC1`, the IC50 is reported as > 20 µM (inactive).
With `COc1ccc2c(c1)-c1c(c(=O)n(Cc3ccc(Cl)cc3)c3nnnn13)C(C)(C)C2` the IC50 was > 20 µM (inactive).
For `O=c1c2c(n3cnnc3n1C1CCCCC1)-c1ccccc1CC21CCCCC1`, the IC50 was > 20 µM (inactive).
With `O=c1c2c(n3nnnc3n1-c1ccccc1)-c1ccccc1CC21CCCC1` the IC50 was > 20 µM (inactive).
With `O=c1c2c(-c3ccccc3)n3ncnc3nc2ccn1-c1ccccc1` the IC50 was > 20 µM (inactive).
In the case of `O=c1c2c(n3cnnc3n1Cc1ccc(Cl)cc1)-c1ccccc1CC21CCCC1`, the IC50 is reported as > 20 µM (inactive).
For `O=c1c2c(n3cnnc3n1Cc1ccccc1)-c1ccccc1CC21CCCCC1`, the IC50 was > 20 µM (inactive).
`COc1ccc2c(c1)-c1c(c(=O)n(Cc3ccc(Cl)cc3)c3nncn13)C(C)(C)C2` was tested, and the IC50 was > 20 µM (inactive).
With `COc1ccc2c(c1)-c1c(c(=O)n(Cc3ccc(F)cc3)c3nncn13)C(C)(C)C2` the IC50 was > 20 µM (inactive).
For `O=c1c2ccccc2nc2n1C1(CCCC1)Cc1ccccc1-2`, the IC50 was > 20 µM (inactive).
`COc1ccc2c(c1)-c1c(c(=O)n(Cc3ccc(Cl)cc3)c3nnnn13)C1(CCCC1)C2` was tested, and the IC50 was > 20 µM (inactive).
`O=c1c2cnc3ncnn3c2ccn1CCc1cnc[nH]1` was tested, and the IC50 was > 20 µM (inactive).
`Cc1ccc2c(c1)-c1c(c(=O)n(Cc3ccc(Cl)cc3)c3nnnn13)C1(CCCCC1)C2` was tested, and the IC50 was > 20 µM (inactive).
With `COc1ccc(Cn2c(=O)c3c(n4nnnc24)-c2ccccc2CC32CCCC2)cc1` the IC50 was > 20 µM (inactive).
`O=c1[nH]c(NCCCO)nc2c1C1(CCCCC1)Cc1ccccc1-2` was tested, and the IC50 was > 20 µM (inactive).
For `Cc1ccc2c(c1)-c1c(c(=O)n(Cc3ccccc3)c3nnnn13)C1(CCCCC1)C2`, the IC50 was > 20 µM (inactive).
With `O=c1c2c(n3nnnc3n1Cc1ccc(Cl)cc1)-c1ccccc1CC21CCCC1` the IC50 was > 20 µM (inactive).
For `O=c1c2ccccc2nc2n1C1(CCCCC1)Cc1ccccc1-2`, the IC50 was > 20 µM (inactive).
In the case of `O=C1CC(c2ccc(F)cc2)CC2=C1C(c1cccc(Cl)c1)n1ncnc1N2` (stereo not drawn), the IC50 is reported as > 20 µM (inactive).
`COc1ccc2c(c1)-c1c(c(=O)n(Cc3ccccc3)c3nncn13)C(C)(C)C2` was tested, and the IC50 was > 20 µM (inactive).
For `COc1ccc(Cn2c(=O)c3c(n4nnnc24)-c2cc(C)ccc2CC3(C)C)cc1`, the IC50 was > 20 µM (inactive).
`COc1ccc2c(c1)-c1c(c(=O)n(Cc3ccc(Cl)cc3)c3nncn13)C1(CCCC1)C2` was tested, and the IC50 was > 20 µM (inactive).
With `Cc1ccc2c(c1)-c1c(c(=O)n(Cc3ccc(Cl)cc3)c3nncn13)C1(CCCCC1)C2` the IC50 was > 20 µM (inactive).
In the case of `O=c1c2c(n3cnnc3n1Cc1ccccc1)-c1ccccc1CC21CCCC1`, the IC50 is reported as > 20 µM (inactive).
For `O=c1[nH]c(CN2CCOCC2)nc2c1C1(CCCC1)Cc1ccccc1-2`, the IC50 was > 20 µM (inactive).
In the case of `COc1ccc2c(c1)-c1c(c(=O)n(Cc3ccccc3)c3nnnn13)C(C)(C)C2`, the IC50 is reported as > 20 µM (inactive).
